Data as given in ChEMBL document CHEMBL1147076, “Antitumor activity of MLN8054, an orally active small-molecule inhibitor of Aurora A kinase” (Proc Natl Acad Sci U S A, 2007).
Activity calls are given as the source filed them. The rule behind the calls is not given here.

Assays:
[1] = biological target: Insulin-like growth factor 1 receptor (Homo sapiens) (UniProt P08069); test: Activity of human IGF1R kinase at 1 uM
[2] = biological target: MAP kinase-activated protein kinase 3 (Homo sapiens) (UniProt Q16644); test: Activity of human MAPKAP-K3 kinase at 1 uM
MAP kinase-activated protein kinase 3 (Homo sapiens), sequence (Q16644 whole entry, looked up): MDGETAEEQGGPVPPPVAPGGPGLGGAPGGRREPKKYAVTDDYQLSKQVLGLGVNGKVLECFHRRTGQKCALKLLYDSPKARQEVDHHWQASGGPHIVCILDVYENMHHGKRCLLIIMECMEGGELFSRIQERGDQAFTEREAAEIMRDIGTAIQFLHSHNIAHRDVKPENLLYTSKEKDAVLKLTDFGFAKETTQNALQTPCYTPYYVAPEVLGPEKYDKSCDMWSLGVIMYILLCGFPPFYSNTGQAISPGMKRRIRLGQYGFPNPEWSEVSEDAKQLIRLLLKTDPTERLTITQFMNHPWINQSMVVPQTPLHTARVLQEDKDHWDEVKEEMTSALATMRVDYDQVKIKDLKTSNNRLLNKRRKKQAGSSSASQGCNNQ

[3] = biological target: Serine/threonine-protein kinase PAK 3 (Homo sapiens) (UniProt O75914); test: Activity of human PAK3 kinase at 1 uM
In short: (§1)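 Single-point screen in a 226-kinase panel run by an outside service. Test compound at 1 μM with ATP at 10 μM in every assay. Other assay conditions are not given.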

[4] = biological target: Platelet-derived growth factor receptor alpha (Homo sapiens) (UniProt P16234); test: Activity of human PDGFRalpha kinase at 1 uM; in short: as §1
Platelet-derived growth factor receptor alpha (Homo sapiens), sequence (P16234 whole entry): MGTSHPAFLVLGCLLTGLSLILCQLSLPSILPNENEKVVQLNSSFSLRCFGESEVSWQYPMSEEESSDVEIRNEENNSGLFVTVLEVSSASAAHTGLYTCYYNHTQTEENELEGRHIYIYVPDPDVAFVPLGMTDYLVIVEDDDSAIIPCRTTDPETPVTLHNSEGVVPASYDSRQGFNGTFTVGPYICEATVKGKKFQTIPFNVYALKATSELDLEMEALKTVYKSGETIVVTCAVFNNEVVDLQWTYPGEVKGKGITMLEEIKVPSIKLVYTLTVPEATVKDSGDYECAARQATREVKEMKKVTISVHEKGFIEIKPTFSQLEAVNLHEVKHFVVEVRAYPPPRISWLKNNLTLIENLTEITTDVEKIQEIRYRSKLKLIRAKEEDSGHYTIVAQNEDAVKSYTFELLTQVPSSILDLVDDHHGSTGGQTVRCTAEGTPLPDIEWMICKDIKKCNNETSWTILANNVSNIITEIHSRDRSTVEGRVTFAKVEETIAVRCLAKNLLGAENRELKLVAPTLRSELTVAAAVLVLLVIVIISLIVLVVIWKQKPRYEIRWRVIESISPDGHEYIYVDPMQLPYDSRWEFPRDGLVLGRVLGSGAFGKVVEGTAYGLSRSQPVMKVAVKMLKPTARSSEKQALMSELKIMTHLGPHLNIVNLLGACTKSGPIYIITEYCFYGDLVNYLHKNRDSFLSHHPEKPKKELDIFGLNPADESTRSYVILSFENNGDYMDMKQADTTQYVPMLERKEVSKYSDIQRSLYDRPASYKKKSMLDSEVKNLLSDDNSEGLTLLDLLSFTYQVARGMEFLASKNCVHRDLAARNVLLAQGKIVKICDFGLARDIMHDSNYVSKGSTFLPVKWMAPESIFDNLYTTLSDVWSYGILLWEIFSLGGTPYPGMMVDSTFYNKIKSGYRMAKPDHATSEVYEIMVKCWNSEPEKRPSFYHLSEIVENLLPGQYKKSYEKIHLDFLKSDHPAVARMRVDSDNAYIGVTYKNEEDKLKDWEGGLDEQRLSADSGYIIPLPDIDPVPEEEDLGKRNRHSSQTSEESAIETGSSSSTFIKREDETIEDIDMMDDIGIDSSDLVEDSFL

[5] = biological target: Protein kinase C alpha type (Homo sapiens) (UniProt P17252); test: Activity of human PKCalpha kinase at 1 uM; in short: as §1
[6] = biological target: Protein kinase C zeta type (Homo sapiens) (UniProt Q05513); test: Activity of human PKCzeta kinase at 1 uM; in short: as §1
[7] = biological target: cGMP-dependent protein kinase 1 (Homo sapiens) (UniProt Q13976); test: Activity of human PKG1alpha kinase at 1 uM
cGMP-dependent protein kinase 1 (Homo sapiens), sequence (Q13976 whole entry): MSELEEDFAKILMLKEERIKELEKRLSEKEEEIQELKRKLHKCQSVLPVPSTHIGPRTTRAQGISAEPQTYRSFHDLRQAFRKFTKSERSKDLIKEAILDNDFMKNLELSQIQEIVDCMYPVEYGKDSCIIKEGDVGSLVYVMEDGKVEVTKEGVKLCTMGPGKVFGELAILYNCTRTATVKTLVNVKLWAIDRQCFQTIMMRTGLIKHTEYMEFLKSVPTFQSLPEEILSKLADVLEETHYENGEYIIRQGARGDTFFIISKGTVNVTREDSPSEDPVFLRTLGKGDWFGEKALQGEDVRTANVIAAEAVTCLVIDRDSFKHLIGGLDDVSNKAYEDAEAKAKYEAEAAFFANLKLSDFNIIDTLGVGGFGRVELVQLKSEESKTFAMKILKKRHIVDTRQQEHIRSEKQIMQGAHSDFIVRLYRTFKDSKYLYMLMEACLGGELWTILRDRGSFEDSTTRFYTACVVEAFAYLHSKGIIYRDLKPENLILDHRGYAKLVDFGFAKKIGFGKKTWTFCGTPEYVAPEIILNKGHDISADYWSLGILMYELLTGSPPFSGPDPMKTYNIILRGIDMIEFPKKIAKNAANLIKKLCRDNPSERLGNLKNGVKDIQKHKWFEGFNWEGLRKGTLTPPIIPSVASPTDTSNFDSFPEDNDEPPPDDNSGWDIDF
In short: (§2)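 Single-point kinase profiling: each kinase in a 226-kinase panel tested with compound at 1 μM and ATP at 10 μM in every assay, run by an external screening service.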

[8] = biological target: Testis-specific serine/threonine-protein kinase 2 (Homo sapiens) (UniProt Q96PF2); test: Activity of human TSSK2 kinase at 1 uM; in short: as §1
[9] = Plasma concentration in human HCT116 cells xenografted in mouse at 30 mg/kg, po after 24 hrs; assay type: ADME, organism-based, HCT-116; set-up: dose 30 mg/kg, route oral
[10] = biological target: Death-associated protein kinase 1 (Homo sapiens) (UniProt P53355); test: Activity of human DAPK1 kinase at 1 uM; in short: as §2
[11] = biological target: Eukaryotic elongation factor 2 kinase (Homo sapiens) (UniProt O00418); test: Activity of human eEF-2K kinase at 1 uM
Eukaryotic elongation factor 2 kinase (Homo sapiens), sequence (O00418 whole entry): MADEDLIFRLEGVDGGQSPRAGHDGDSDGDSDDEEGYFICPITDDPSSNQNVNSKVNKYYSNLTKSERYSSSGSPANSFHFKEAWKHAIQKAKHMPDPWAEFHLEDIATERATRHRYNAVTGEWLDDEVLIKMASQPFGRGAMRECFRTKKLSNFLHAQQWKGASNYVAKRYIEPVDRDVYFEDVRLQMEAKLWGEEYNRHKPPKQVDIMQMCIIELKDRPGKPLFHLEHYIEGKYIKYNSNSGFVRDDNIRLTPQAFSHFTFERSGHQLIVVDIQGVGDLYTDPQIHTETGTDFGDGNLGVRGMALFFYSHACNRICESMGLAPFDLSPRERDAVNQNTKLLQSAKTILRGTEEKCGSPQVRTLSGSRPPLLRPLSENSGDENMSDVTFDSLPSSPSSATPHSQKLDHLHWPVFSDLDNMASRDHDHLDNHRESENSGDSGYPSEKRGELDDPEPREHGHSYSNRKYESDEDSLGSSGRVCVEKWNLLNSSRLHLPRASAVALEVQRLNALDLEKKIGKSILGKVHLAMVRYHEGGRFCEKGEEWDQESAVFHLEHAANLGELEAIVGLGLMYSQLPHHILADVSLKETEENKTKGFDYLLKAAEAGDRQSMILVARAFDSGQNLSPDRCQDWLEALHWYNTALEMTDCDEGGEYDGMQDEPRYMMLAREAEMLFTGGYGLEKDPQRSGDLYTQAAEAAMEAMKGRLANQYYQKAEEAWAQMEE
In short: (§3)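 Single-concentration screen across a 226-kinase panel run by an outside provider; test compound at 1 μM with 10 μM ATP in every assay. Other conditions not detailed.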

[12] = biological target: Ephrin type-A receptor 3 (Homo sapiens) (UniProt P29320); test: Activity of human EphA3 kinase at 1 uM
Ephrin type-A receptor 3 (Homo sapiens), sequence (P29320 whole entry): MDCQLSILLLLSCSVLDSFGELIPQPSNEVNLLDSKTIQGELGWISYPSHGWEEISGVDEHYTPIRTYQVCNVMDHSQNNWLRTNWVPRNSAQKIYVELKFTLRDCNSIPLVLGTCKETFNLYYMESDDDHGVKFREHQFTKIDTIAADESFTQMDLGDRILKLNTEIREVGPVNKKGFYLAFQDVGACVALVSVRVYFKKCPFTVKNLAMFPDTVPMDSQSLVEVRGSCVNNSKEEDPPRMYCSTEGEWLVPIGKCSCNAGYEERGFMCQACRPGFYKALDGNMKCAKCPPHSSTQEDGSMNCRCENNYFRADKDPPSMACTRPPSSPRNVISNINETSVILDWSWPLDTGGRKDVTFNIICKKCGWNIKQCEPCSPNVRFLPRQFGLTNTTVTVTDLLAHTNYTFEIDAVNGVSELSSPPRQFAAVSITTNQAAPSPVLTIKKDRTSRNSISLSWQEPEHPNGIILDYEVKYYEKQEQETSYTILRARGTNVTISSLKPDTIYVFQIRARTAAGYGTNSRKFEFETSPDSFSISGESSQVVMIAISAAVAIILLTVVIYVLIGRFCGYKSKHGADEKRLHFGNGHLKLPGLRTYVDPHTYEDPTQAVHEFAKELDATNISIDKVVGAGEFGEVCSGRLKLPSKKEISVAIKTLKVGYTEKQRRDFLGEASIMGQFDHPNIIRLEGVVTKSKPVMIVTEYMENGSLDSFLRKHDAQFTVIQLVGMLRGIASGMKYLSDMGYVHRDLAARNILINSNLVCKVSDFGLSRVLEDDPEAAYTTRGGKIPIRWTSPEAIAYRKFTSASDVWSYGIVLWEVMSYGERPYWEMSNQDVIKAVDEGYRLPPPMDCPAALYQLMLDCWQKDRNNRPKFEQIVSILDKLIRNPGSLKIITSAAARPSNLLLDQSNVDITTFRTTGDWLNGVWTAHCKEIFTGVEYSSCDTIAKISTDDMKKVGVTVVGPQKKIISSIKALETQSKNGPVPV

[13] = biological target: Tyrosine-protein kinase Yes (Homo sapiens) (UniProt P07947); test: Activity of human Yes kinase at 1 uM; in short: as §3
Mus musculus = test: Toxicity in human HCT116 cells xenografted into athymic nude NCR nu/nu mouse assessed as decrease in neutrophil count at 30 mg/kg, BID after 21 days; assay type: organism-based, HCT-116; set-up: dose 30 mg/kg; scale not given: the % may be the effect or the level left; conditions: in vivo, 504 h
In short: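 Female athymic nude NCR nu/nu mice were given HCT-116 cells (1 × 10^6) s.c. in the right flank. Drug in 10% hydroxypropyl-β-cyclodextrin/5% sodium bicarbonate was given orally (QD or BID) for 21 days. Body weight loss was recorded at the end of treatment, and neutrophil counts were also followed for the BID regimen.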

[14] = biological target: Tyrosine-protein kinase Blk (Mus musculus) (UniProt P16277); test: Activity of mouse Blk kinase at 1 uM; in short: as §3
Tyrosine-protein kinase Blk (Mus musculus), sequence (P16277 whole entry): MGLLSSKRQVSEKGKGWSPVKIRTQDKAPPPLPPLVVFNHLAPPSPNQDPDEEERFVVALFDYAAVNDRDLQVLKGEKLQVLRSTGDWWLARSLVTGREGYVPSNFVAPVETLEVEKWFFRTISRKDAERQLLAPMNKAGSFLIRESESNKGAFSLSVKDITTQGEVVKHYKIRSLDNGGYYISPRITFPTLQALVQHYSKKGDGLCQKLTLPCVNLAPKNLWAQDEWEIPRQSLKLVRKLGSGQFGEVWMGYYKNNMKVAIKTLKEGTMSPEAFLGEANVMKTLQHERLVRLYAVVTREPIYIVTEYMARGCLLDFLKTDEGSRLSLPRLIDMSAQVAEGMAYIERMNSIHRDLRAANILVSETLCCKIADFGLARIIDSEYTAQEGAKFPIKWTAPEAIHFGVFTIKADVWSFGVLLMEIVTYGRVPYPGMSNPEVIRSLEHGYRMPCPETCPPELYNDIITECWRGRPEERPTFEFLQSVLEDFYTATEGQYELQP

Homo sapiens [15] = species: Homo sapiens; test: Activity of human CDK5/p25 kinase at 1 uM
Homo sapiens [16] = species: Homo sapiens; test: Activity of human CDK5/p35 kinase at 1 uM
[17] = biological target: Casein kinase I homolog 1 (Saccharomyces cerevisiae S288c) (UniProt P23291); test: Activity of Saccharomyces cerevisiae CK1 kinase at 1 uM
Casein kinase I homolog 1 (Saccharomyces cerevisiae S288c), sequence (P23291 whole entry): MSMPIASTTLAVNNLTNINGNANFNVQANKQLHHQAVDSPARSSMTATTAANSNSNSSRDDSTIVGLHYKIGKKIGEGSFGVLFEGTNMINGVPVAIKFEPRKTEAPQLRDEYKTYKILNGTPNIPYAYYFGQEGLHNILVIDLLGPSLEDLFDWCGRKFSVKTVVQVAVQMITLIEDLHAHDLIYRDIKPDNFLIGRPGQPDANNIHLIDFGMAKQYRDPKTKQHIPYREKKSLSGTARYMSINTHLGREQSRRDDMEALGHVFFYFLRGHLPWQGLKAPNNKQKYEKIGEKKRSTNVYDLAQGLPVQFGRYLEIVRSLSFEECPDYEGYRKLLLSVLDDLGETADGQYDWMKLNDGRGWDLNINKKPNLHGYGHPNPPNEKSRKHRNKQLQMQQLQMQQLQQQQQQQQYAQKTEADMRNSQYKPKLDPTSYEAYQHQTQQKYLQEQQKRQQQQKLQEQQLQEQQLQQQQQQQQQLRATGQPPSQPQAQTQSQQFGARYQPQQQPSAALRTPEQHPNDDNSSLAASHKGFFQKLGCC

PC-3 [18] = test: Induction of apoptosis in human PC3 cells assessed as PARP cleavage at 0.25 uM after 24 hrs by Western blot method; assay type: functional, cell-based
SW480 = test: Antiproliferative activity against human SW480 cells after 96 hrs by BrdU cell proliferation ELISA; assay type: functional, cell-based; conditions: SW480, 96 h
In short: (§4)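 BrdU incorporation proliferation assay on cultured human tumor lines; IC50 values derived from growth inhibition.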

MDA-MB-231 = test: Antiproliferative activity against human MDAMB231 cells after 96 hrs by BrdU cell proliferation ELISA; assay type: functional, cell-based; conditions: MDA-MB-231, 96 h; in short: as §4
PC-3 [19] = test: Antiproliferative activity against human PC3 cells after 96 hrs by BrdU cell proliferation ELISA; assay type: functional, cell-based; conditions: PC-3, 96 h; in short: as §4
[20] = Inhibition of Abl kinase at 1 uM
[21] = biological target: Ephrin type-A receptor 1 (Homo sapiens) (UniProt P21709); test: Inhibition of EphA1 kinase at 1 uM
In short: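 Single-point screen within a 226-kinase panel, with compound at 1 μM and ATP at 10 μM in all assays.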

PC-3 [22] = test: Cell cycle arrest in human PC3 cells by accumulation at G2/M phase at 1 uM after 48 hrs by flow cytometry relative to control; assay type: functional
In short: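 DNA content profiles by flow cytometry of PC-3 prostate tumor cells exposed to drug diluted in DMSO for 24 or 48 h. Phase distribution was compared with DMSO-treated control cells.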

SMILES: O=C(O)c1ccc(Nc2ncc3c(n2)-c2ccc(Cl)cc2C(c2c(F)cccc2F)=NC3)cc1 [MLN-8054]
- Activity [1]: 88%
- Activity [2]: 104%
- Activity [3]: 94%
- Activity [4]: 110%
- Activity [5]: 108%
- Activity [6]: 99%
- Activity [7]: 103%
- Activity [8]: 101%
- concentration at 24 h [9]: 400 nM
- Activity [10]: 114%
- Activity [11]: 123%
- Activity [12]: 88%
- Activity [13]: 20%
- Activity (Mus musculus): 73%
- Activity [14]: 53%
- Activity (Homo sapiens [15]): 94%
- Activity (Homo sapiens [16]): 100%
- Activity [17]: 115%
- Activity (PC-3 [18]): Active
- IC50 (SW480): 860 nM
- IC50 (MDA-MB-231): 740 nM
- IC50 (PC-3 [19]): 790 nM
- inhibition [20]: 76%
- inhibition [21]: 71%
- Activity (PC-3 [22]): 59.8%
